This is an account of results in ChEMBL document CHEMBL3576829, “Design, synthesis and evaluation of scutellarein-O-alkylamines as multifunctional agents for the treatment of Alzheimer's disease” (Eur J Med Chem, 2015).

Broadly, the IC50 is the concentration that gives 50% inhibition. High values mean weaker potency, low ones greater potency.

The target of test [1] is T1, Acetylcholinesterase (Rattus norvegicus, UniProt P37136).
T1 sequence (P37136 whole entry): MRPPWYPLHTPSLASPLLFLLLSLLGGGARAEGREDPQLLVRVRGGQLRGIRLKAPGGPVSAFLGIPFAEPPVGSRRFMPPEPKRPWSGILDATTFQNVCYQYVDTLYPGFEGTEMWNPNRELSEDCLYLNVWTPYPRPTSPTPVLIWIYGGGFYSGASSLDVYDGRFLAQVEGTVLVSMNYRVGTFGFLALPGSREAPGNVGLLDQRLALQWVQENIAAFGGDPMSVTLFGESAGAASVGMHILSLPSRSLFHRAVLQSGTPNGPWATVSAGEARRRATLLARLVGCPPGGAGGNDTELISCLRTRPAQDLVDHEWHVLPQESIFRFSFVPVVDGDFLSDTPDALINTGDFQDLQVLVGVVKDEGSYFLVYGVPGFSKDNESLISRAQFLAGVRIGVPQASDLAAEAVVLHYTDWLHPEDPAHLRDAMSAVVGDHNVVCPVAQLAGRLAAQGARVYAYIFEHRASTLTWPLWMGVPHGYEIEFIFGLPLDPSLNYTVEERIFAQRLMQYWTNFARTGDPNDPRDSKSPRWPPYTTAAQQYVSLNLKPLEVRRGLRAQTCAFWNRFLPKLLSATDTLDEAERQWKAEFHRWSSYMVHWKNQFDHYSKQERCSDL
Briefly: Inhibition of AChE in rat cortex using acetylthiocholine iodide as substrate after 15 mins by Ellman's method. A general note: In Ellman's method for cholinesterases, released thiocholine reacts with DTNB.

The nature of test [2]: Inhibition of BuChE in rat serum using butyrylthiocholine iodide as substrate after 15 mins by Ellman's method. As to conditions: 0.25 h. In short, it runs like this:
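Rat serum (25%, 10 µL) in 100 µL with 1 mmol/L butyrylthiocholine iodide stock, pH 7.4 phosphate buffer and graded inhibitor levels, 37°C for 15 min; DTNB (0.2%) then added and absorbance read at 405 nm.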

The target of test [3] is Acetylcholinesterase (Electrophorus electricus, UniProt O42275). The test can be described thus: Inhibition of electric eel AChE using acetylthiocholine iodide as substrate after 15 mins by Ellman's method.
For test [4], the species on record is Rattus norvegicus. The test can be described thus: Selectivity index, ratio of IC50 for rat serum BuChE to IC50 for rat cortex AChE.

Chain of Acetylcholinesterase (Electrophorus electricus, UniProt O42275) (O42275 whole entry): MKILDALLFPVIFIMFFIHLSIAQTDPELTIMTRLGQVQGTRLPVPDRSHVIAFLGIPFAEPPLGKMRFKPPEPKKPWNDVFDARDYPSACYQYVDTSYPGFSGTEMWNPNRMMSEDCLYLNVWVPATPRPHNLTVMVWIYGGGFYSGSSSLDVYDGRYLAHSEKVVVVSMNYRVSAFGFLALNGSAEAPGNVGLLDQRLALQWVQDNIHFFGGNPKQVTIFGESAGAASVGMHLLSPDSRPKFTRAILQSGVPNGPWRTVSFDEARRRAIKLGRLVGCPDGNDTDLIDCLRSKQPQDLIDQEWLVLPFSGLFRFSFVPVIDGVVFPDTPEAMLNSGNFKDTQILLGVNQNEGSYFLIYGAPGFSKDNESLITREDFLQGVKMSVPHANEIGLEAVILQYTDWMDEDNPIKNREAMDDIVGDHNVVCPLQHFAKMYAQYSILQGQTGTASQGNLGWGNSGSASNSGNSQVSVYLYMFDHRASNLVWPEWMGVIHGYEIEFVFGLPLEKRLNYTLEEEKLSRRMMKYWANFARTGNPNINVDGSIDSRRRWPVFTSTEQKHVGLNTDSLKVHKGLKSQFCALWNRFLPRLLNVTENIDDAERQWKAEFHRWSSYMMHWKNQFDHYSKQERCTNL

Consider `COc1ccccc1CN(C)CCCOc1cccc(-c2cc(=O)c3c(OC)c(OC)c(OC)cc3o2)c1`, for which the values for the IC50 in test [1], in test [2] and in test [3] were 0.38 µM, 75.4 µM and 1.59 µM, respectively. Also, in test [4], the Ratio IC50 is 198.
The corresponding values for `COc1ccccc1CN(C)CCCOc1ccc(-c2cc(=O)c3c(O)c(OC)c(OC)cc3o2)cc1` are 5 µM, greater than 500 µM, 31.1 µM and greater than 100.
For the compound `COc1cc2oc(-c3ccc(OCCCN4CCN(C)CC4)cc3)cc(=O)c2c(OC)c1OC`, the IC50 in test [1] was 8.3 µM; in test [2], greater than 500 µM; in test [3] it was 34.7 µM. Also, in test [4], the Ratio IC50 was greater than 60.2.
With `COc1cc2oc(-c3cccc(OCCN(C)Cc4ccccc4)c3)cc(=O)c2c(OC)c1OC`, the IC50 stood at 9.2 µM in test [1], 87.9 µM in test [2] and 35.7 µM in test [3]. Further, the Ratio IC50 in test [4] was found to be 9.6.
In the case of `CCN(CCOc1cccc(-c2cc(=O)c3c(OC)c(OC)c(OC)cc3o2)c1)Cc1ccccc1`, the IC50 in test [1] came out at 3.37 µM; in test [2] it was 79.6 µM; in test [3] it was 3.8 µM. In addition, in test [4], the Ratio IC50 amounted to 23.6.
Take `COc1cc2oc(-c3ccc(OCCCCN4CCN(Cc5ccccc5)CC4)cc3)cc(=O)c2c(OC)c1OC`: the half-inhibitory concentration (IC50) in test [1] was determined as 2.56 µM; in test [2], 131 µM; in test [3], 8.53 µM. Moreover, the Ratio IC50 in test [4] is 51.1.
With `COc1ccccc1CN(C)CCCOc1ccc(-c2cc(=O)c3c(OC)c(OC)c(OC)cc3o2)cc1`, the values for the IC50 in test [1], in test [2] and in test [3] were 1.76 µM, 108 µM and 8.6 µM, respectively. For the same compound, the Ratio IC50 in test [4] was 61.1.
The like results for `COc1ccccc1CN(C)CCCOc1cccc(-c2cc(=O)c3c(O)c(OC)c(OC)cc3o2)c1` were, in that order, 8.1 µM, 354 µM, 28.6 µM and 43.7.
As for `COc1ccccc1CN(C)CCCCCCOc1ccc(-c2cc(=O)c3c(OC)c(OC)c(OC)cc3o2)cc1`, the IC50 in test [1] was 0.45 µM; in test [2] it was 96.1 µM; in test [3], 2.23 µM. For the same compound, the Ratio IC50 in test [4] was found to be 214.
The corresponding values for `COc1ccccc1CN(C)CCCCCCOc1cccc(-c2cc(=O)c3c(OC)c(OC)c(OC)cc3o2)c1` are 0.96 µM, 60.7 µM, 4.5 µM and 63.2.
`CCN(CCCOc1ccc(-c2cc(=O)c3c(OC)c(OC)c(OC)cc3o2)cc1)Cc1ccccc1`: the concentration for half-maximal inhibition (IC50) in test [1] was found to be 2.04 µM; in test [2] it was 81.3 µM; in test [3], 7.3 µM. Further, the Ratio IC50 in test [4] was found to be 39.9.
Consider `COc1cc2oc(-c3ccc(OCCCCCCN(C)Cc4ccccc4)cc3)cc(=O)c2c(OC)c1OC`, for which the values for the IC50 in test [1], in test [2] and in test [3] were 0.99 µM, 84.6 µM and 5.4 µM, respectively. The Ratio IC50 in test [4] was 85.5.
On to `COc1ccccc1CN(C)CCCCCCOc1ccc(-c2cc(=O)c3c(O)c(OC)c(OC)cc3o2)cc1`, for which the IC50 in test [1] was 5.07 µM; in test [2] it was greater than 500 µM; in test [3] it was 22.6 µM. The Ratio IC50 in test [4] is greater than 98.6.
`COc1cc2oc(-c3ccc(OCCCN4CCN(Cc5ccccc5)CC4)cc3)cc(=O)c2c(OC)c1OC`: the IC50 in test [1] is 1.8 µM; in test [2] it was greater than 500 µM; in test [3] it was 8.7 µM. Besides, in test [4], the Ratio IC50 was greater than 278.
Regarding `COc1cc2oc(-c3cccc(OCCCCCCN4CCN(Cc5ccccc5)CC4)c3)cc(=O)c2c(OC)c1OC`, the IC50 was 7.33 µM in test [1], greater than 500 µM in test [2] and 21.4 µM in test [3]. Also, the Ratio IC50 in test [4] is greater than 68.2.
Turning to `CCN(CCCCCCOc1ccc(-c2cc(=O)c3c(OC)c(OC)c(OC)cc3o2)cc1)Cc1ccccc1`, the IC50 in test [1] is 0.34 µM; in test [2], greater than 500 µM; in test [3], 2.83 µM. Also, in test [4], the Ratio IC50 was greater than 1470.
On to `COc1ccccc1CN(C)CCCCOc1cccc(-c2cc(=O)c3c(O)c(OC)c(OC)cc3o2)c1`, for which the IC50 was 7.73 µM in test [1], greater than 500 µM in test [2] and 31 µM in test [3]. In addition, in test [4], the Ratio IC50 is greater than 64.7.
On to `COc1cc2oc(-c3cccc(OCCCN4CCN(Cc5ccccc5)CC4)c3)cc(=O)c2c(OC)c1OC`, for which the IC50 in test [1] amounted to 3.12 µM; in test [2], 149 µM; in test [3] it was 1.59 µM. In test [4], the Ratio IC50 was 47.7.
For the compound `COc1ccccc1CN(C)CCCCCCOc1cccc(-c2cc(=O)c3c(O)c(OC)c(OC)cc3o2)c1`, the IC50 in test [1] was determined as 1.59 µM; in test [2], 404 µM; in test [3] it was 5.8 µM. For the same compound, the Ratio IC50 in test [4] was 254.
In the case of `COc1cc2oc(-c3cccc(OCCCN4CCN(C)CC4)c3)cc(=O)c2c(OC)c1OC`, the IC50 in test [1] is 7.47 µM; in test [2] it was greater than 500 µM; in test [3] it was 35.2 µM. In test [4], the Ratio IC50 is greater than 66.9.
Consider `COc1cc2oc(-c3cccc(OCCCN(C)Cc4ccccc4)c3)cc(=O)c2c(OC)c1OC`, for which the results for the IC50 in test [1], in test [2] and in test [3] were 5.17 µM, 117 µM and 25 µM, respectively. Moreover, in test [4], the Ratio IC50 turned out to be 22.7.
On to `CCN(CCCCOc1cccc(-c2cc(=O)c3c(OC)c(OC)c(OC)cc3o2)c1)Cc1ccccc1OC`, for which the IC50 turned out to be 0.8 µM in test [1], 78.3 µM in test [2] and 2.37 µM in test [3]. For the same compound, the Ratio IC50 in test [4] was 97.9.
For the compound `COc1cc2oc(-c3cccc(OCCCCN(C)Cc4ccccc4)c3)cc(=O)c2c(OC)c1OC`, the IC50 in test [1] was found to be 4.53 µM; in test [2], 90.7 µM; in test [3], 18.4 µM. Also, the Ratio IC50 in test [4] worked out at 20.
Turning to `CCN(CCCOc1cccc(-c2cc(=O)c3c(OC)c(OC)c(OC)cc3o2)c1)Cc1ccccc1OC`, the values for the IC50 in test [1], in test [2] and in test [3] were 0.33 µM, 77.2 µM and 1.78 µM, respectively. The Ratio IC50 in test [4] was 234.
Turning to `CCN(CCCOc1cccc(-c2cc(=O)c3c(O)c(OC)c(OC)cc3o2)c1)Cc1ccccc1OC`, the IC50 in test [1] stood at 1.58 µM; in test [2] it was 240 µM; in test [3], 4.5 µM. Also, the Ratio IC50 in test [4] came to 152.
`COc1cc2oc(-c3ccc(OCCCN(C)Cc4ccccc4)cc3)cc(=O)c2c(OC)c1OC`: the IC50 came out at 2.62 µM in test [1], 136 µM in test [2] and 11.5 µM in test [3]. Also, in test [4], the Ratio IC50 amounted to 51.8.
On to `CCN(CCCCOc1cccc(-c2cc(=O)c3c(O)c(OC)c(OC)cc3o2)c1)Cc1ccccc1OC`, for which the results for the concentration for half-maximal inhibition (IC50) in test [1], in test [2] and in test [3] were 2.4 µM, greater than 500 µM and 7.97 µM, respectively. The Ratio IC50 in test [4] was greater than 208.
On to `CCN(CCCCCCOc1cccc(-c2cc(=O)c3c(OC)c(OC)c(OC)cc3o2)c1)Cc1ccccc1OC`, for which the values for the IC50 in test [1], in test [2] and in test [3] were 0.22 µM, 41.6 µM and 1.3 µM, respectively. For the same compound, in test [4], the Ratio IC50 was determined as 189.
`COc1cc2oc(-c3cccc(OCCN4CCN(Cc5ccccc5)CC4)c3)cc(=O)c2c(OC)c1OC`: the IC50 in test [1] was 1.18 µM; in test [2], greater than 500 µM; in test [3], 2.91 µM. The Ratio IC50 in test [4] was greater than 424.
As to `O=c1cc(-c2ccc(O)cc2)oc2cc(O)c(O)c(O)c12` [SCUTELLAREIN], the IC50 in test [1] and in test [2] was greater than 500 µM in each case.
Regarding `CCN(CCCCCCOc1cccc(-c2cc(=O)c3c(O)c(OC)c(OC)cc3o2)c1)Cc1ccccc1OC`, the IC50 in test [1] came out at 1.27 µM; in test [2], 484 µM; in test [3], 0.77 µM. Besides, the Ratio IC50 in test [4] came to 381.
Consider `COc1cc2oc(-c3ccc(OCCCCCCN4CCN(Cc5ccccc5)CC4)cc3)cc(=O)c2c(OC)c1OC`, for which the IC50 in test [1] was 8.07 µM; in test [2], greater than 500 µM; in test [3] it was 26.5 µM. The Ratio IC50 in test [4] is greater than 62.
The corresponding values for `COc1ccccc1CN(C)CCOc1cccc(-c2cc(=O)c3c(OC)c(OC)c(OC)cc3o2)c1` are 3.22 µM, 31.4 µM, 2.49 µM and 9.8.
The like results for `CCN(CCCOc1cccc(-c2cc(=O)c3c(OC)c(OC)c(OC)cc3o2)c1)Cc1ccccc1` were, in that order, 5.4 µM, 101 µM, 20.4 µM and 18.7.
As for `COc1cc2oc(-c3cccc(OCCCCN4CCN(C)CC4)c3)cc(=O)c2c(OC)c1OC`, the IC50 is 0.25 µM in test [1], greater than 500 µM in test [2] and 1.15 µM in test [3]. The Ratio IC50 in test [4] is greater than 2000.
`CCN(CCCCCCOc1cccc(-c2cc(=O)c3c(OC)c(OC)c(OC)cc3o2)c1)Cc1ccccc1`: the IC50 in test [1] turned out to be 2.03 µM; in test [2], 52.1 µM; in test [3], 12.2 µM. Besides, the Ratio IC50 in test [4] was found to be 25.7.
`COc1cc2oc(-c3cccc(OCCN4CCN(C)CC4)c3)cc(=O)c2c(OC)c1OC`: the IC50 is 8.2 µM in test [1], greater than 500 µM in test [2] and 22.5 µM in test [3]. The Ratio IC50 in test [4] was greater than 61.
